MBD2 DNA inh – MBD2-methylated oligo binding inhibition; Q9UBB5; TR-FRET, MBD2 binding to methylated oligonucleotide; inhibition, % at 4.4 µM; actives 0.31% (n = 370,000); in the data active means inhibition above about 13%
UHRF1 MBD2 ctr – blocks human UHRF1 binding to methylated DNA | UHRF1 binding to methylated oligo, TR-FRET | inhibition, % at 4.4 µM | actives 0.75% (n = 370,000); in the data active means inhibition above about 21%;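 further: UHRF1 SRA domain binding a hemimethylated CpG hairpin DNA probe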
Pemphigus Ab inh – blocks pemphigus antibody binding to human desmoglein-3 | DSG3-coupled beads, scFv-anti-DSG3-GFP binding, flow cytometry; active compounds read low | actives 0.48% (n = 310,000) | P32926 | binding (percent of control), % at 10 µM;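 active means binding more than 3 SD below its plate's average and above zero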;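 further: hits lower antibody fragment binding to DSG3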
DNMT1 block – DNMT1 (human) enzyme inhibition; P26358; DNMT1 molecular beacon, Hinp1I cleavage, fluorescence; inhibition (reported as % activation of signal), % at 10 µM; actives 0.83% (n = 360,000); in the data active means inhibition above about 50%
NS3 helicase inh – inhibitors of Hepatitis C virus NS3 helicase; inhibition, % at 10.9 µM; NS3 helicase DNA unwinding, Cy5 molecular beacon fluorescence; actives 0.56% (n = 290,000);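 active means inhibition above the mean of all tested compounds plus 3 SD, set per campaign, cut at about 35% in these data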
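Assay system – hepatitis C virus NS3 helicase domain fragment enzyme · Buffer or medium – MOPS pH 6.5, MgCl2, DTT, Tween20, BSA · Reagent – Cy5/quencher beacon DNA duplex and ATP to start · Compound – single 10.9 µM dose · Timing – 1 h at 25 °C · Technique – Cy5 beacon fluorescence read at start and 1 h · Measure – % inhibition of unwinding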
SUMO1 PPI mod – modulators of human SUMO1-mediated protein-protein interactions. SUMO1 binding to a labelled peptide, TR-FRET, 1 h. actives 0.33% (n = 360,000). inhibition, % at 20 µM. P63165; in the data active means inhibition above about 37%
Each line names hits and unclear results; the compound was inactive in the other large screens. Only some compounds are listed: those with a hit (about 2.5% of all), similar ones and a draw of the others.

COc1cc(/C=C/C(=O)c2ccc(F)cc2)cc(OC)c1OC	none
CCN(CC)CCCC(C)NC1=NCCCCC1 (stereo not given)	none
COc1cccc(-n2cc(CNC(=O)C3CCC(=O)N(C4CC4)C3)cn2)c1 (stereo not given)	UHRF1 MBD2 ctr 21 (no result: Pemphigus Ab inh)
Cc1ccc(-c2nc3ncccc3o2)cc1NC(=O)CC(C)C	none (no result: Pemphigus Ab inh)
CCn1c2ccccc2c2cc(NC(=O)COC(=O)c3ccc(NC(=O)CC#N)cc3)ccc21	Pemphigus Ab inh 68.6 (no result: NS3 helicase inh)
Cc1ccc([N+](=O)[O-])cc1-c1ccc(/C=N/NC(=O)c2cc3c(ccc4ccccc43)o2)o1	none
O=C(NNC(=O)C1C2CCC(C2)C1C(=O)O)c1cccc(Cl)c1 (stereo not given)	none
COc1ccc(NC(=O)c2ccc(NC(=O)CN(C)CC(=O)Nc3c(C)cccc3C)cc2)cc1	UHRF1 MBD2 ctr 22
Cn1c(NC(=O)/C=C\c2ccccc2)cc(=O)n(C)c1=O	UHRF1 MBD2 ctr 26
CSc1ccc(OC2CCCCC2NS(=O)(=O)c2ccccc2)cc1 (stereo not given)	UHRF1 MBD2 ctr 98
Cc1ccccc1NC(=O)Nc1nc2ccc(S(C)(=O)=O)cc2s1	Pemphigus Ab inh 73.8
CC1CCN(C(=S)NC(=O)c2ccccc2)CC1	UHRF1 MBD2 ctr 38
CCOC(=O)c1c(C)[nH]c(C(=O)COc2ccc3ccc(=O)oc3c2)c1C	none (no result: NS3 helicase inh)
COc1ccccc1N1CCN(S(=O)(=O)c2cccs2)CC1	UHRF1 MBD2 ctr 39
COc1cc(S(=O)(=O)N(Cc2cccnc2)Cc2cccc(OC)c2OC)ccc1-n1cnnn1	UHRF1 MBD2 ctr 22.7
COc1ccc(-c2cc(C#N)nc(N3CCNCC3)n2)cc1	DNMT1 block 79
COc1ccc(Nc2oc(COc3ccc(Cl)cc3)nc2C#N)cc1	SUMO1 PPI mod 42
COc1ccc(O)c(/C=N/n2c(-c3ccco3)csc2=Nc2cccnc2)c1	Pemphigus Ab inh 1.2
O=C(NCCCCc1ccccc1)Nc1cccc(F)c1	none
O=[N+]([O-])c1ccc(NCCNc2ccc([N+](=O)[O-])cc2)cc1	Pemphigus Ab inh -6.8 (no result: NS3 helicase inh)
O=C(NC(=S)Nc1ccc(NC(=O)c2cccs2)cc1)c1cc2ccccc2o1	Pemphigus Ab inh 70
Cc1cccc2cc(CN(C(=O)c3cccc([N+](=O)[O-])c3)C(C)C)c(=O)[nH]c12	Pemphigus Ab inh 59
O=C(CSc1nc2[nH]c(=O)cc(O)c2s1)Nc1ccc(Br)cc1	none (no result: Pemphigus Ab inh, NS3 helicase inh)
Cc1nnc(SCc2c(Cl)cccc2Cl)n(N)c1=O	none
COc1ccc(N(C(=O)Cn2nnc3ccccc32)C(C(=O)NCc2ccco2)c2cccnc2)cc1 (stereo not given)	none
Cc1[nH]nc2c1C(c1ccc(-c3ccc(Cl)cc3)o1)C(C#N)=C(N)O2 (stereo not given)	SUMO1 PPI mod 63.8
CCCCOc1ccc(S(=O)(=O)n2c(C)nc3ccccc32)cc1	UHRF1 MBD2 ctr 43.2
O=C(COC(=O)c1ccc(Cl)c(S(=O)(=O)N2CCN(c3ccc(F)cc3)CC2)c1)Nc1cccc(Cl)c1	none
CC1(c2ccc(Cl)cc2Cl)NC(=O)N(CC(=O)Nc2ccc3[nH]c(=O)[nH]c3c2)C1=O (stereo not given)	SUMO1 PPI mod 53.6 (no result: NS3 helicase inh)
O=C1CCC(C(=O)N2CCC(CCO)CC2)CN1Cc1ccc(Cl)cc1 (stereo not given)	none
COC(=O)CCSCc1cn2cc(Cl)ccc2n1	none
CC(=O)Nc1c(O)nc(SCC(=O)Nc2cccc(C)c2)[nH]c1=O	none
Cc1cc(=O)oc2cc(OCC(=O)Nc3ccccc3C(N)=O)c(Cl)cc12	SUMO1 PPI mod 62
O=C(CCS(=O)(=O)c1ccc(F)cc1)Nc1nc(-c2ccccn2)cs1	UHRF1 MBD2 ctr 21
CCCCN1C=C(C(=O)OC)C(c2ccccc2Cl)C(C(=O)OC)=C1	SUMO1 PPI mod 45.7
COc1ccc(OCC(O)CN2C(=O)NC(C)(C)C2=O)cc1 (stereo not given)	none (no result: Pemphigus Ab inh)
Cc1ccc(SCCCCN2CCOCC2)cc1	Pemphigus Ab inh 50
Cc1ccc(Cc2c(-c3ccc(Cl)cc3)nc3cc(C)ccn23)cc1	UHRF1 MBD2 ctr 22 (no result: Pemphigus Ab inh, NS3 helicase inh)
Cc1cc(C(=O)OCC(=O)Nc2ccccc2[N+](=O)[O-])c2ccccc2n1	none
O=C(CN1C(=O)COc2ccc(Cl)cc21)Nc1nccs1	none (no result: NS3 helicase inh)
Cc1cccn2c(=O)nc(SCC(=O)N3CCOCC3)nc12	none (no result: NS3 helicase inh)
CC1CC(C)CN(C(=O)c2ccc(CSc3nc4ccncc4[nH]3)cc2)C1 (stereo not given)	UHRF1 MBD2 ctr 34

Screening data (PubChem BioAssay)
